Data reported in ChEMBL document CHEMBL2413046, “Analogs of iso-azepinomycin as potential transition-state analog inhibitors of guanase: synthesis, biochemical screening, and structure-activity correlations of various selectively substituted imidazo[4,5-e][1,4]diazepines” (Bioorg Med Chem, 2013).

assay: Competitive reversible inhibition of rabbit liver guanase assessed as inhibition of guanine hydrolysis by Lineweaver-Burk plot method; parameters: species or system Oryctolagus cuniculus
In short: (§1)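 Rabbit liver guanase (ammonium sulfate suspension, diluted to 0.1278 U/mL; 0.0077 units per assay) in 0.05 M Tris-HCl pH 7.4, 25°C, 1.0 mL final volume. Guanine 5–40 µM (5–6 levels) at fixed inhibitor 10, 20 or 30 µM (DMSO or methanol stocks). Initial rate from absorbance decrease at 245 nm, mean of two data sets; Ki from Lineweaver-Burk plots.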

Row | SMILES | Ki [µM]
1 | CCCCOC1CNC(=O)c2ncn(Cc3ccccc3)c2N1 (stereo unspecified) | 54
2 | COC1CNC(=O)c2ncn(Cc3ccccc3)c2N1 (stereo unspecified) | 40
3 | CCOC1CNC(=O)c2ncn(Cc3ccccc3)c2N1 (stereo unspecified) | 47

assay: Inhibition of rabbit liver guanase assessed as inhibition of guanine hydrolysis by Lineweaver-Burk plot method; parameters: species or system Oryctolagus cuniculus; in short: as §1

Row | SMILES | Ki [µM]
4 | COc1ccc(Cn2cnc3c2NC(OC)CNC3=O)cc1 (stereo unspecified) | 21
5 | CCOC1CNC(=O)c2ncn(Cc3ccc(OC)cc3)c2N1 (stereo unspecified) | 33.4
6 | COC1CNC(=O)c2ncn(Cc3ccc(F)cc3)c2N1 (stereo unspecified) | 39.7
7 | COc1ccc(Cn2cnc3c2C(=O)NCC(OC)N3)cc1 (stereo unspecified) | 47.5
8 | COC1CNC(=O)c2nc[nH]c2N1Cc1ccccc1 (stereo unspecified) | 8.8
9 | COc1ccc(Cn2cnc3c2C(=O)NCC(OC)N3Cc2ccccc2)cc1 (stereo unspecified) | 26.5
10 | CCOC1CNC(=O)c2c(ncn2Cc2ccc(OC)cc2)N1Cc1ccccc1 (stereo unspecified) | 43.8
11 | O=C1NC(O)CNc2nc[nH]c21 (stereo unspecified) [AZEPINOMYCIN] | 2.5
